TAAR1 agonist = agonists of human TAAR1; Q96RJ0; CHO RD-HGA16 TAAR1, Fluo-8 calcium fluorescence; vehicle wells 0%, saturating PEA agonist 100%; activation, % at 3 µM; 360,000 compounds, 0.99% hits; AID 624467;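 active = activation above the mean activation of all test compounds in the run plus 3 SD, cut at about 38% in these data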
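Assay system: CHO-derived RD-HGA16 cells with stable Gα16 and human TAAR1; timing: 17-24 h seeding, 75 min 37 °C dye, 30 min RT; read-out: % activation from peak over basal fluorescence ratio, DMSO-to-PEA scaled; measured by: kinetic Fluo-8 calcium fluorescence; benchmarks: low control DMSO, high control PEA (EC100); doses: 3 µM single concentration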
GPR7 antagonist = blocks human GPR7 receptor signaling; P48145; GPR7-expressing cells, fluorescence antagonist assay; inhibition, % at 4.4 µM; 290,000 compounds, 1.1% hits; in the data active = inhibition above about 16%, passing the limit was not always enough;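 also: cells stimulated with the agonist NPW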
TAAR1 antag = human TAAR1 antagonism. CHO RD-HGA16 TAAR1, Fluo-8 calcium fluorescence, antagonist. 360,000 compounds, 1.5% hits. AID 624466. Q96RJ0. inhibition, % at 3 µM;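 active = inhibition above a per-plate cutoff, the mean inhibition of test compounds on that plate plus 3 SD, cut at about 49% in these data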
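Material: CHO RD-HGA16 cells bearing hTAAR1; compound dosing: one-point dosing, 3 µM nominal final; schedule: dye loading 75 min at 37 °C, then 30 min room temperature; measured by: calcium fluorescence with Fluo-8; control set: vehicle and agonist controls; replication: n of 1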
DAGLB inh = diacylglycerol lipase beta (human) inhibition. Q8NCG7. HEK293T DAGLB membrane lysate, EnzChek fluorogenic substrate. inhibition, % at 5.17 µM. 340,000 compounds, 0.059% hits; in the data active = inhibition above about 34%
Target sequence (Q8NCG7 whole entry, looked up): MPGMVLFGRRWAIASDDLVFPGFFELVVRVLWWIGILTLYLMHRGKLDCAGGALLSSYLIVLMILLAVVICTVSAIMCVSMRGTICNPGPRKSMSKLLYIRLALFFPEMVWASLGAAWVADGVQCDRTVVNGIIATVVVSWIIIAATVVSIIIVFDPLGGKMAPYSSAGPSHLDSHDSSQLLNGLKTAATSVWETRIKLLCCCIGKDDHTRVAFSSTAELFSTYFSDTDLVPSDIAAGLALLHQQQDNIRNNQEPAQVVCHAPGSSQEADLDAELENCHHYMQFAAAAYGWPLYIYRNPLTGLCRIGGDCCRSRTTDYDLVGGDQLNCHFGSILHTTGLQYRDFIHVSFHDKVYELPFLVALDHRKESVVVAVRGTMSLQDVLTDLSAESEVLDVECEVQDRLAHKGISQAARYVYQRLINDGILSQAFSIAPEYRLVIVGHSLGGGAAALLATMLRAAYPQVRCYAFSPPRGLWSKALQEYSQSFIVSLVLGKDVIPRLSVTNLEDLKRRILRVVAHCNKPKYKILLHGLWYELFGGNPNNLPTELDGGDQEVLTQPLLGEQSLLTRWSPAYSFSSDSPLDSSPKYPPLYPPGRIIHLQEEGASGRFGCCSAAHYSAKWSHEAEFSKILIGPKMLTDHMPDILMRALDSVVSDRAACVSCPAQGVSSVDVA
MPTP inh = inhibitors of mitochondrial permeability transition pore | isolated mouse mitochondria, Ca2+ swelling absorbance, 30 min | inhibition, % at 10 µM | 360,000 compounds, 1.4% hits;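 active = inhibition of 50% or more, scaled per plate between neutral and stimulator controls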
MPTP counter = Rhodamine 123 counter-screen of mitochondrial pore hits. AID 624504. isolated mitochondria, membrane potential, Rhodamine 123 fluorescence. inhibition, % at 10 µM. shares compounds with MPTP inh. 5,000 compounds, 78% hits
TAAR1 nonsel count = nonselective antagonist in TAAR1 antagonist counter-screen; shares compounds with TAAR1 antag; counterscreen cell line, calcium fluorescence, antagonist mode; inhibition, % at 3 µM; 2,400 compounds, 77% hits;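 also: CHO-Ga16 host cells stimulated with ATP at an EC80 level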
TAAR1 ant conf = confirmation of human TAAR1 antagonists | shares compounds with TAAR1 antag | TAAR1-expressing cells, fluorescence antagonist read-out | inhibition, % at 3 µM | 2,400 compounds, 40% hits | AID 651785; in the data active = inhibition above about 49%;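 also: CHO-Ga16 host cells challenged with agonist PEA near its EC80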
Ga16 ag counter-1 = nonselective Ga16 agonist in TAAR1 antagonist counter-screen; shares compounds with TAAR1 antag; Ga16-expressing cells, calcium fluorescence, agonist counterscreen; activation, % at 3 µM; 2,400 compounds, 18% hits; AID 651953; in the data active = activation above about 12%
TAAR1 ag count = counter-screen for human TAAR1 antagonists: TAAR1 agonists. activation, % at 3 µM. shares compounds with TAAR1 antag. hTAAR1 cell line, fluorescence activation, agonist mode. 2,400 compounds, 2% hits; in the data active = activation above about 37%;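 also: CHO cells stably expressing TAAR1 with calcium dye readout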
TAAR1 ag conf = confirmation of human TAAR1 agonists; shares compounds with TAAR1 agonist; CHO RD-HGA16 TAAR1, Fluo-8 calcium fluorescence; scaled: DMSO 0%, maximal phenethylamine 100%; activation, % at 3 µM; 2,400 compounds, 82% hits; AID 651783;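 active = activation above a cutoff set at the run's mean compound activation plus 3 SD, cut at about 39% in these data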
Ga16 ag counter-2 = counter-screen for TAAR1 agonists: nonselective agonists in parental cells; 2,400 compounds, 50% hits; activation, % at 3 µM; shares compounds with TAAR1 agonist; CHO-Ga16 parental, Fluo-8 calcium fluorescence; normalized to maximal ATP response, DMSO zero;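 active = activation above the run cutoff, the mean activation over all tested wells plus 3 SD, cut at about 12% in these data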
TAAR1 desensitize = human TAAR1 agonist that also desensitizes the receptor; CHO RD-HGA16 hTAAR1, Fluo-8 calcium, beta-PEA response inhibition; 2,400 compounds, 46% hits; shares compounds with TAAR1 agonist; inhibition, % at 3 µM;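 active = inhibition above the run cutoff, the mean inhibition of all test compounds plus 3 SD, cut at about 49% in these data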;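 also: beta-PEA stimulus applied at its EC80; loss of beta-PEA calcium signal after compound pretreatment read as receptor desensitization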
Ga16 antag count = counter-screen for TAAR1 agonists: nonselective Ga16 antagonists; shares compounds with TAAR1 agonist; CHO-Ga16 ATP-induced calcium, Fluo-8 fluorescence; inhibition, % at 3 µM; 2,400 compounds, 39% hits; AID 651952;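 active = inhibition above the plate's mean compound inhibition plus 3 SD, computed per plate, cut at about 22% in these data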
Each line names hits and unclear results; the compound was inactive in the other large screens (follow-up assays come after a bar, where shown). Rows were chosen to be rich in hits. Some 4% of all compounds tested hit in one or more screens of this group. Rule as the data show it, unless noted: active = inhibition above about 22%; inactive = the rest.

Cc1ccc(Nc2cc(C)nc(NCc3ccccc3)n2)cc1	TAAR1 agonist 56.3, MPTP inh 55.8 | MPTP counter 45.3 | TAAR1 ag conf 87.8 | Ga16 ag counter-2 42.5 | TAAR1 desensitize inactive | Ga16 antag count 27.1
COCCN1Cc2cc(C(=O)OC)c3c(c2C1=O)c1cc(OC)ccc1n3S(=O)(=O)c1ccc(F)cc1	none (no result: GPR7 antagonist, DAGLB inh, MPTP inh)
O=C(C(=O)N1CCN(C(=O)C2CCCC2)CC1)c1cccc(C(F)(F)F)c1	none (no result: GPR7 antagonist, DAGLB inh, MPTP inh)
CC(=O)c1c(C)[nH]c(C(=O)Nc2cccc(S(=O)(=O)N(C)c3ccccc3)c2)c1C	TAAR1 antag 61, MPTP inh 68 | MPTP counter 79 | TAAR1 nonsel count 44 | TAAR1 ant conf 66 | Ga16 ag counter-1 14 | TAAR1 ag count inactive
COCCn1c(SCC(=O)N2CCCCCC2)nc2c([nH]c3ccccc32)c1=O	none
O=C(Nc1ccc(COc2ccccc2)cc1)c1cccc([N+](=O)[O-])c1	TAAR1 antag 60 | TAAR1 nonsel count 28 | TAAR1 ant conf 68 | Ga16 ag counter-1 inactive | TAAR1 ag count inactive
Cc1cc(NC(=O)CCc2c[nH]c3ccccc23)ccc1Nc1cccnc1	none (no result: GPR7 antagonist, DAGLB inh, MPTP inh)
COc1cccc(NC(=O)Nc2ccc(C(C)(C)C)cc2)c1	TAAR1 antag 87, MPTP inh 79 | MPTP counter 81 | TAAR1 nonsel count 51 | TAAR1 ant conf 76 | Ga16 ag counter-1 14 | TAAR1 ag count inactive
O=C(CNC(=O)c1ccco1)N=Nc1c(O)n(CCc2ccccc2)c2ccccc12	none
O=C(c1ccccc1)N1CCC(c2nc(-c3ccc(S(=O)(=O)NCC4CCCO4)cc3)no2)CC1 (centres undefined)	TAAR1 agonist 43, MPTP inh 53 | MPTP counter 62 | TAAR1 ag conf inactive | Ga16 ag counter-2 inactive | TAAR1 desensitize inactive | Ga16 antag count 27
COc1ccc(C(C)C)cc1-c1cncc(NC(C)=O)n1	none (no result: GPR7 antagonist, DAGLB inh)
CN(C)CCN(C(=O)/C=C/c1cccs1)c1nc2c(F)cc(F)cc2s1	TAAR1 antag 56, MPTP inh 102 | MPTP counter inactive | TAAR1 nonsel count inactive | TAAR1 ant conf inactive | Ga16 ag counter-1 inactive | TAAR1 ag count inactive
O=C(NCCc1ccccc1)Nc1ccc(Cl)cc1	TAAR1 agonist 47, MPTP inh 76 | MPTP counter 72 | TAAR1 ag conf 46 | Ga16 ag counter-2 21 | TAAR1 desensitize inactive | Ga16 antag count 28
CN(CCc1ccccn1)C(=O)[C@@H](Cc1ccccc1)NC(=O)[C@H]1O[C@@H](n2ccc(=O)[nH]c2=O)[C@H](O)[C@@H]1O	none (no result: GPR7 antagonist, DAGLB inh, MPTP inh)
Cc1ccc(C(=O)Nc2cccc(-c3cnc4ccccc4n3)c2)cc1	none
COc1ccc(NC(=S)N2CCN(c3ccc4c(c3)C3CCN(C(=O)OCc5ccccc5)C4C3)CC2)c(OC)c1 (centres undefined)	none (no result: GPR7 antagonist, DAGLB inh)
O=C(Nc1ncc(S(=O)(=O)c2ccc([N+](=O)[O-])cc2)s1)c1cccc2ccccc12	TAAR1 agonist 128.0, TAAR1 antag 94.5, MPTP inh 54.1 | MPTP counter 79.0 | TAAR1 ag conf 128.7 | Ga16 ag counter-2 87.6 | TAAR1 desensitize 105.3 | Ga16 antag count 79.2
CC(/C=C1\SC(=Nc2cccnc2)NC1=O)=C\c1ccccc1	TAAR1 antag 62 | TAAR1 nonsel count 29 | TAAR1 ant conf 56 | Ga16 ag counter-1 inactive | TAAR1 ag count inactive
CC1CCc2c(sc3nc(C4CC4)nc(N4CCN(C(=O)c5ccco5)CC4)c23)C1 (centres undefined)	TAAR1 antag 58, MPTP inh 64 | MPTP counter 68 | TAAR1 nonsel count inactive | TAAR1 ant conf inactive | Ga16 ag counter-1 inactive | TAAR1 ag count inactive
CCOc1cccc2sc(N(CCN(C)C)C(=O)/C=C/c3cccs3)nc12	none (no result: TAAR1 agonist, TAAR1 antag)
CCc1nc2ccc(C(=O)NCCCn3ccnc3)cn2c1N(C)C(=O)c1cccc(OC)c1	none (no result: GPR7 antagonist, DAGLB inh)
NC(=O)c1nsc(C(=O)N(c2ccccc2)C(C(=O)NCc2ccc(F)cc2)c2ccco2)c1N (centres undefined)	TAAR1 antag 68 | TAAR1 nonsel count 21 | TAAR1 ant conf 53 | Ga16 ag counter-1 inactive | TAAR1 ag count 40
Nc1[nH]c(C(=O)c2ccc(Br)cc2)c(-c2cccc3ccccc23)c1C(=O)NCCc1c[nH]c2ccccc12	none (no result: GPR7 antagonist, DAGLB inh, MPTP inh)
NCCc1c(-c2ccccc2)n(-c2ccccc2)c2ccccc12	TAAR1 agonist 61, TAAR1 antag 63, MPTP inh 79 | MPTP counter inactive | TAAR1 ag conf 85 | Ga16 ag counter-2 51 | TAAR1 desensitize 96 | Ga16 antag count 34
CSc1nc2ccc3nc(NC(=O)C4COc5ccccc5O4)sc3c2s1 (centres undefined)	none
C=C(C)C(=O)Oc1ccc(N=Nc2ccc(C)cc2)ccc1=O	none (no result: GPR7 antagonist, DAGLB inh)
Cc1cccc2cc(CN(Cc3cccnc3)C(=S)NCCCN(C)C)c(=O)[nH]c12	none
CCCCc1c(Cc2ccccc2)ncn1CCc1ccccc1OC	TAAR1 agonist 49, TAAR1 antag 55, MPTP inh 85 (no result: GPR7 antagonist, DAGLB inh) | MPTP counter 114 | TAAR1 ag conf 68 | Ga16 ag counter-2 inactive | TAAR1 desensitize 60 | Ga16 antag count 56
CCOC(=O)C1(Cc2ccccc2C)CCCN(C(=O)c2ccc3nccnc3c2)C1 (centres undefined)	TAAR1 antag 67 | TAAR1 nonsel count 24 | TAAR1 ant conf 49 | Ga16 ag counter-1 inactive | TAAR1 ag count inactive
COc1cccc(-c2sc3ccccc3c2-c2ccc(OCCN3CCCC3)cc2)c1	none (no result: GPR7 antagonist)

Screening results (PubChem BioAssay)
